Laboratory results reported in PMC7323835 (American Journal of Clinical Oncology, 2020).

How the values were obtained:
[1] = test system: rats; assay: GLP 28-day toxicology study in rats; format: in vivo, rat; details: highest dose tested in rats, 28-day GLP
[2] = test system: advanced solid tumors; assay: Tumor response; format: in vivo, human
Outline: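 Patients with previously treated advanced solid tumours were enrolled in an open-label 3+3 escalation. The test compound was given as an oral liquid (100 mg/mL in lecithin/propylene glycol/PEG/TPGS vehicle) once daily, ≥2 h from meals, in 28-day cycles. CT/MRI was scored by RECIST v1.1 (CR/PR/SD/PD) every 8 weeks (±7 d) until progression, discontinuation or consent withdrawal. SD duration was counted in cycles.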

[3] = Plasma pharmacokinetics of SLC-0111 after single and repeated dosing; format: in vivo, human; details: for AUC(0-t) / Tmax: human, plasma, oral; for AUC(0-t): AUC(0-24), Day 1, mean; for Tmax: range of cohort means
[4] = test system: patients with previously treated, advanced solid tumors; assay: Phase 1 dose escalation study: safety and tolerability; format: in vivo, human

NS(=O)(=O)c1ccc(NC(=O)Nc2ccc(F)cc2)cc1 [SLC-0111, 4-[(4-fluorophenyl)carbamoyl]amino-benzene sulfonamide]
Severe toxic dose in 10% (STD10) of treated rodents [1]: 500 mg/kg/day
Objective responses ([2]; all cohorts): no objective responses were observed
Stable disease maintained, number of 28-day cycles ([2]; cohort 1 (500 mg), one patient with sarcoma of spine): 10 cycles
Stable disease up to cycle ([2]; cohort 3 (2000 mg), one patient with colorectal cancer): ≤ 7
Prolonged stable disease (SD), duration ([2]; observed in 2 patients): > 24 weeks
Day 28/Day 1 AUC(0-24) ratio ([3]; 500 mg/d): 2.01±0.879
Day 28/Day 1 Cmax±SD ratio ([3]; 500 mg/d): 1.32±0.298
Day 28/Day 1 AUC(0-24) ratio ([3]; 1000 mg/d): 1.47±1.42
Day 28/Day 1 Cmax±SD ratio ([3]; 1000 mg/d): 1.17±1.02
Day 28/Day 1 AUC(0-24) ratio ([3]; 2000 mg/d): 2.18±0.247
Day 28/Day 1 Cmax±SD ratio ([3]; 2000 mg/d): 3.70±4.30
Dose proportionality of exposure (in words) ([3]; Cmax and AUC(0-24), days 1 and 28, 500-2000 mg): generally dose proportional
AUC(0-t) ([3]; 500 mg, 500 mg, N=3): 33000 ng·h/mL
AUC(0-t) ([3]; 1000 mg, 1000 mg, N=3): 70000 ng·h/mL
AUC(0-t) ([3]; 2000 mg, 2000 mg, N=2): 94000 ng·h/mL
Tmax ([3]; Day 1, 500-2000 mg cohorts): 2.46 to 6.05 h
Tmax ([3]; Day 28, 500-2000 mg cohorts): 2.61 to 5.02 h
Dose-limiting toxicities (in words) ([4]; 500, 1000 and 2000 mg, cycle 1, 10 evaluable patients): No protocol defined DLTs were observed
Hypophosphatemia, Grade of the grade 3-4 events (CTCAE) ([4]; Cohort 1 (500 mg)): 3
Fatigue, Grade of the grade 3-4 events (CTCAE) ([4]; Cohort 2 (1000 mg)): 3
Pulmonary embolism (SAE), Grade (CTCAE) ([4]; Cohort 2 (1000 mg)): 3
Alanine Transaminase, Grade of the grade 3-4 events (CTCAE) ([4]; Cohort 3 (2000 mg)): 3
Clostridium entercolitis (SAE), Grade (CTCAE) ([4]; Cohort 3 (2000 mg)): 3
Fatigue, Grade of the grade 3-4 events (CTCAE) ([4]; Cohort 3 (2000 mg)): 3
Hepatobiliary disorder (SAE), Grade (CTCAE) ([4]; Cohort 3 (2000 mg)): 3
Hypophosphatemia, Grade of the grade 3-4 events (CTCAE) ([4]; Cohort 3 (2000 mg)): 3
Total treatment emergent AEs reported over the course of the study ([4]; all cohorts, 17 patients): 184
Treatment emergent AEs considered related to SLC-0111 ([4]; all cohorts, 17 patients): 91
SAEs recorded across the entire study group ([4]; all cohorts, only hepatobiliary disorder drug related): Three
Tolerability (in words) ([4]; doses of 1000 mg daily or below): generally well tolerated
Maximum tolerated dose ([4]; doses up to 2000 mg daily): not established
Recommended phase II dose (RP2D) ([4]; oral liquid formulation, once daily): 1000 mg/day
